RGS4 pot = RGS4 potentiators or activators, primary screen, cell-based, HEK293 M3R inducible RGS4, calcium flux. 310,000 tested, 0.92% active. carbachol calcium flux Fluo4; stronger effect = lower value. B-score at 10 µM. AID 463111, 2010;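 active means B-score of the integrated calcium signal more than 4 SD below the library mean, with starting fluorescence not abnormally high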;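 further: negative B-score means reduced calcium response which marks RGS4 activation or potentiation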
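test system = HEK293 cells with stable M3R and inducible RGS4 | schedule = recording 10 s baseline at 1 Hz, 100 s post-agonist | technique = Fluo4-AM (2 µM) calcium-flux fluorescence, kinetic read | measure = Agonist-evoked peak-minus-minimum fluorescence over baseline, integrated ratio, B score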
MrgX1 antag = antagonists of human MrgX1 receptor, primary screen, HEK293 cells, Fluo-4 calcium flux | BAM8-22 antagonism; stronger effect = lower value | B-score at 10 µM | 310,000 tested, 1.3% active;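 active means calcium-response B-score plate-corrected more than 3 library SD below zero, starting fluorescence within 5 deviations, no agonist response on first addition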;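 further: peak minus trough fluorescence over baseline after final BAM8-22 challenge near maximal dose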
Target sequence (Q96LB2 whole entry, looked up): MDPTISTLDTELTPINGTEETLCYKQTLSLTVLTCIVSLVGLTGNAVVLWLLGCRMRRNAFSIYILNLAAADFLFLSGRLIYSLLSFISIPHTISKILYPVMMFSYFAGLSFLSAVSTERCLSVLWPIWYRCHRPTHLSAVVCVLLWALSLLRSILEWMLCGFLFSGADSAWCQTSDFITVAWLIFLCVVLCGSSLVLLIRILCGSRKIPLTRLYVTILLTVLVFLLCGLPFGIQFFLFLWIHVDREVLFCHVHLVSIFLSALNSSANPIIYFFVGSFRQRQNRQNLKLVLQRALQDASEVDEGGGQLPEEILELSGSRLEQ
MrgX1 allo act = positive allosteric modulators of MrgX1, primary screen, HEK293 cells, Fluo-4 calcium flux; Mas-related G-protein coupled receptor member X1 (Homo sapiens), Q96LB2; FDSS; stronger effect = higher value; B-score at 10 µM; 310,000 tested, 0.63% active;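 active means plate-corrected calcium response at least 3 library SD above typical, normal starting fluorescence, not activating the receptor alone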;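 further: compound read alongside a low EC10 to EC30 dose of BAM8-22 agonist; peak minus trough fluorescence over baseline measured at the second addition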
RGS4 block = RGS4 inhibitors, primary screen, cell-based, HEK293 M3R inducible RGS4, calcium flux; Regulator of G-protein signaling 4 (Homo sapiens), P49798; Fluo-4 calcium flux; stronger effect = higher value; triggered by carbachol at its EC20; B-score at 10 µM; 310,000 tested, 0.45% active; AID 463165, 2010;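 active means B-score, a plate-corrected calcium signal, over three deviations above library mean, with baseline fluorescence within five deviations of library mean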;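 further: RGS4 expression induced by doxycycline in cells with stable M3 receptor; B-score is computed from the integrated fluorescence ratio over baseline after carbachol; higher B-score means a larger calcium signal and so more RGS4 inhibition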
Target sequence (P49798 whole entry, looked up): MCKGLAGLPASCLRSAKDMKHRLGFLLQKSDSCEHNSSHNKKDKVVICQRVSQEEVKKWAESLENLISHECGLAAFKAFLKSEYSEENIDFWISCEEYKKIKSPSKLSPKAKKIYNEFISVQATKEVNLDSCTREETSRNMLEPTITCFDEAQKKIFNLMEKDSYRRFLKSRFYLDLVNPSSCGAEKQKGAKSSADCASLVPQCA
MrgX1 agonist = agonists of human MrgX1 receptor, primary screen, HEK293 cells, Fluo-4 calcium flux; B-score at 10 µM; AID 588627, 2011; Fluo-4 calcium fluorescence, agonist mode; stronger effect = higher value; 310,000 tested, 0.44% active; Mas-related G-protein coupled receptor member X1 (Homo sapiens), Q96LB2;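 active means calcium response B-score plate-corrected fluorescence ratio at least 3 library SD, with starting fluorescence B-score inside 5 SD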
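Material – MrgX1-expressing HEK293 cells · Input – 15,000 cells seeded per well · Dosing – compound as first of three additions · Times – overnight seeding, then 1 h dark dye loading · Measured by – kinetic Fluo-4 NW fluorescence of intracellular calcium · Read-out – B-scored fluorescence response ratio · Benchmarks – positive and negative control wells on each plate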
MrgX1 antag conf = MrgX1 receptor antagonists, duplicate retest, confirmation, HEK293 cells, Fluo-4 calcium flux. remaining BAM8-22 calcium response % of control (stronger effect = lower value), % at 10 µM. shares compounds with MrgX1 antag. BAM8-22 calcium flux; stronger effect = lower value. 2,300 tested, 19% active;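 active means remaining agonist calcium response no higher than 100% minus 3 SD of agonist-only control wells, with starting fluorescence near control levels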;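 further: agonist BAM8-22 given at a near maximal EC90 to ECmax level; peak minus minimum fluorescence divided by baseline after agonist addition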
HEK293 Ca flux = nonspecific calcium signal in parental HEK293, confirmation, counter-screen for MrgX1 antagonist project, parental HEK293 cells, Fluo-4 calcium flux; fluorescence ratio F(max-min)/F0 at 10 µM; AID 624111, 2012; shares compounds with MrgX1 antag; Fluo-4 calcium fluorescence, FDSS; 4,000 tested, 2% active;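 active means duplicate-averaged calcium fluorescence ratio at least three times the standard deviation of buffer wells, a nonspecific response in parental cells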
HEK293 Ca counter = calcium response in parental HEK293 cells, primary screen, counter-screen for MrgX1 allosteric activator project, cell-based, Fluo-4 calcium flux, duplicate; shares compounds with MrgX1 antag; Fluo-4 fluorescence ratio; stronger effect = higher value; fluorescence ratio F(max-min)/F0 at 10 µM; 4,000 tested, 0.4% active; AID 624114, 2012;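 active means calcium fluorescence ratio, averaged over duplicates, at least 3 SD of the buffer-well ratio, meaning a nonspecific response in receptor-free cells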;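 further: untransfected parental HEK293 lacking MrgX1 used as counterscreen for MrgX1 allosteric activators; fluorescence change taken during the second addition on a kinetic imager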
HEK293 Ca cntr2 = calcium response in parental HEK293 cells, primary screen, counter-screen for MrgX1 agonist project, cell-based, Fluo-4 calcium flux, duplicate, agonist mode; AID 624115, 2012; fluorescence ratio F(max-min)/F0 at 10 µM; 4,000 tested, 8.7% active; Fluo-4 calcium fluorescence (FDSS); stronger effect = higher value; shares compounds with MrgX1 antag;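 active means calcium fluorescence ratio at least three times the spread of buffer wells, meaning a non-specific response in parental cells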
Each line names hits and unclear results; the compound was inactive in the other large screens (follow-up assays come after a bar, where shown); ! = a repeat was not active. A selection: hits, their analogues and other compounds. The true share with any hit is near 3.5%.

Clc1c(Cl)c(Cl)c2n[nH]nc2c1Cl	MrgX1 antag -6.97 | MrgX1 antag conf inactive | HEK293 Ca flux inactive | HEK293 Ca counter inactive | HEK293 Ca cntr2 inactive
CC(C)(Oc1ccc(Cl)cc1)C(=O)OCC(=O)N1CCCC1	MrgX1 antag -13 | MrgX1 antag conf inactive | HEK293 Ca flux inactive | HEK293 Ca counter inactive | HEK293 Ca cntr2 inactive
N#C/C(=C/c1ccc(N2CCCCC2)cc1)c1cccc(F)c1	none
Cc1cccc(C(=O)OC2CCOC2=O)c1C (stereo not drawn)	none
CCn1c(=O)[nH]c2cc(C(=O)Nc3cc(C)cc(C)c3)ccc2c1=O	MrgX1 antag -5.06 | MrgX1 antag conf 82.3% | HEK293 Ca flux inactive | HEK293 Ca counter inactive | HEK293 Ca cntr2 inactive
O=C1c2ccccc2C(Nc2ccc(S(=O)(=O)N3CCCCC3)cc2)N1Cc1ccco1 (stereo not drawn)	MrgX1 antag -7.85 | MrgX1 antag conf inactive | HEK293 Ca flux inactive | HEK293 Ca counter inactive | HEK293 Ca cntr2 inactive
CCC(Sc1ncccc1C(=O)O)C(=O)N1CCCC1 (stereo not drawn)	none
COc1cccc(NC(=O)CN(C)C(=O)C2CCN(C(=O)c3ccccc3C)CC2)c1	none
CC/C(=N\NC(=O)CCC(=O)NCc1ccccc1)c1ccc(O)cc1	none
Cc1ccc2c(C(=O)CN3CCN(c4ccccc4)CC3)c(C)[nH]c2c1	MrgX1 antag -7.3 | MrgX1 antag conf inactive | HEK293 Ca flux inactive | HEK293 Ca counter inactive | HEK293 Ca cntr2 inactive
COc1ccc(C(CNC(=O)c2ccc(-c3ccccc3Cl)o2)N2CCOCC2)cc1 (stereo not drawn)	none
CCOC(=O)C1C(=O)CC(C)(O)C(C(=O)OCC)C1c1ccc([N+](=O)[O-])cc1 (stereo not drawn)	none
CCCn1c(C(=O)OC)cc2c1ccn2-c1ccc(F)cc1	none
Cc1ccc(C(=O)Nc2nc3ccc(S(C)(=O)=O)cc3s2)o1	none
N#Cc1c(Cl)nc(-c2ccncc2)nc1-c1ccccc1	none
CC(C)(C)N1CC(C(=O)Nc2ccc(S(N)(=O)=O)cc2)CC1=O (stereo not drawn)	MrgX1 antag -4.9 | MrgX1 antag conf inactive | HEK293 Ca flux inactive | HEK293 Ca counter inactive | HEK293 Ca cntr2 inactive
Cc1nn(C)c(C)c1CN(Cc1nc(CCC(C)C)no1)C(C)C	MrgX1 antag -4.6 | MrgX1 antag conf inactive | HEK293 Ca flux inactive | HEK293 Ca counter inactive | HEK293 Ca cntr2 inactive
CCc1ccc(-c2cc(C(=O)NCc3ccccn3)c3ccccc3n2)cc1	MrgX1 antag -5.3 | MrgX1 antag conf 77% | HEK293 Ca flux inactive | HEK293 Ca counter inactive | HEK293 Ca cntr2 inactive
Cc1ccc(N2C(=O)N(CC(=O)Nc3ccc(C)cc3Cl)C(=O)C2C)cc1 (stereo not drawn)	MrgX1 antag -10 | MrgX1 antag conf 77% | HEK293 Ca flux inactive | HEK293 Ca counter inactive | HEK293 Ca cntr2 inactive
Cc1sc2nc(CSc3ccccc3)nc(N3CCC(C(N)=O)CC3)c2c1C	MrgX1 antag -11 | MrgX1 antag conf inactive | HEK293 Ca flux inactive | HEK293 Ca counter inactive | HEK293 Ca cntr2 inactive
Cc1nc(-c2nnc(SCC(=O)Nc3ccc(C(F)(F)F)cc3)n2C)cs1	none
O=C(NCCCl)Nc1cccnc1Cl	none
O=C(Nc1cccnc1)Nc1ccc(F)c(Cl)c1	MrgX1 antag -5.2 | MrgX1 antag conf 69% | HEK293 Ca flux inactive | HEK293 Ca counter inactive | HEK293 Ca cntr2 inactive
N/C(=N\OC(=O)COc1ccc([N+](=O)[O-])cc1)c1ccncc1	none
COC(=O)C/C=C/[C@@H](C)[C@@H](/C=N/O[C@@H](C)c1cn([C@H](CO)Cc2ccccc2)nn1)NS(=O)(=O)c1ccc(C)cc1	none
O=C(Nc1cn(-c2ccccc2)nc1-c1ccc(F)cc1)c1ccccc1	MrgX1 antag -5.3 | MrgX1 antag conf 81% | HEK293 Ca flux inactive | HEK293 Ca counter inactive | HEK293 Ca cntr2 inactive
Cc1ccc(S(=O)(=O)/N=c2\sccn2C)cc1	none
Cc1cc(C)n(-c2ccc(C(=O)Oc3ccc4c(c3)OCO4)cc2)n1	MrgX1 antag -6.7 | MrgX1 antag conf inactive | HEK293 Ca flux inactive | HEK293 Ca counter inactive | HEK293 Ca cntr2 inactive
CSc1ccc(S(=O)(=O)N2CCC(C(=O)Nc3cccnc3)CC2)cc1	none
CC1Cc2ccccc2N1C(=O)CSc1nnc(Cn2nnc3ccccc32)n1C (stereo not drawn)	MrgX1 antag -6.9 | MrgX1 antag conf inactive | HEK293 Ca flux inactive | HEK293 Ca counter inactive | HEK293 Ca cntr2 inactive
CCOC(=O)c1cnc(-n2nc(C)cc2C)nc1NC1CCCCC1	MrgX1 antag -4.9 | MrgX1 antag conf 67% | HEK293 Ca flux inactive | HEK293 Ca counter inactive | HEK293 Ca cntr2 inactive
O=C(O)CCN1C(=O)NC2(CCCC2)C1=O	MrgX1 antag -7.3 | MrgX1 antag conf inactive | HEK293 Ca flux inactive | HEK293 Ca counter inactive | HEK293 Ca cntr2 inactive
CNCCCOc1cccc(OC(C)C)c1	MrgX1 antag -7.3 | MrgX1 antag conf inactive | HEK293 Ca flux inactive | HEK293 Ca counter inactive | HEK293 Ca cntr2 inactive
O=C(Nc1ccccc1)c1cccc(N2CCCC2=O)c1	MrgX1 antag -6.7 | MrgX1 antag conf inactive | HEK293 Ca flux inactive | HEK293 Ca counter inactive | HEK293 Ca cntr2 inactive
COc1ccc2c(c1)OC[C@H]1[C@H]2N2C(=O)c3cc(Br)ccc3NC(=O)[C@@]2(C)[C@H]1c1ccccc1	MrgX1 antag -7.6 (no result: RGS4 pot, RGS4 block) | MrgX1 antag conf 79% | HEK293 Ca flux inactive | HEK293 Ca counter inactive | HEK293 Ca cntr2 inactive
COc1ccc(C(=O)C2CCCN(Cc3c(O)cccc3OC)C2)cc1OC (stereo not drawn)	none
COc1ccc(OC)c(NC(=O)c2ccc3c(c2)C(=O)N(CC2CCCO2)C3=O)c1 (stereo not drawn)	none
CSCCCNC(=S)N1CCc2ccccc2C1	none
C=CCNc1ncnc2c1[nH]c1ccccc12	none
Nc1c(C(=O)Nc2ccc(Br)cc2)sc2nc(-c3ccco3)ccc12	none
O=C1NC(=Nc2ccccc2Cl)S/C1=C\c1cc([N+](=O)[O-])ccc1O	none

Compound activity deposited in PubChem BioAssay by Johns Hopkins Ion Channel Center.
